Laboratory results: ChEMBL document CHEMBL4689842, “EUbOPEN Chemogenomics Library wave 1” (2021)
Values joined by “and” are separate entries in the source; they are usually repeats but may differ in a detail not shown here. Equal entries are not always repeated.

System: HEK-293T
Experiment: Multiplex assay against HEK293T;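 on Population Tubulin-Different-Phenotype (%): share of the cells with healthy nuclei that show this phenotype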
Assay type: toxicity, cell-based
Settings: human
Procedure, shortened: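 Phenotypes for tubulin, mitochondrial mass and membrane permeability are expressed as per cents of healthy-nucleus cells. Cells were stained live at seeding with Hoechst33342, BioTracker Green Microtubule Cytoskeleton Dye, MitoTracker Red and Annexin V Alexa Fluor 680, then imaged after compound addition on a CQ1 microscope at 37°C and 5% CO2. Machine-learning gating in CellPathfinder separated Hoechst high-intensity objects from normal cells, divided normal cells by nuclear state (healthy, pyknosed, fragmented) and divided pyknosed cells into mitotic or apoptotic.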

[1] = 12 h, 1 µM, compound concentration 1 uM, replicate 1
[2] = 12 h, 1 µM, compound concentration 1 uM, replicate 2
[3] = 12 h, 10 µM, compound concentration 10 uM, replicate 1
[4] = 12 h, 10 µM, compound concentration 10 uM, replicate 2
[5] = 24 h, 1 µM, compound concentration 1 uM, replicate 1
[6] = 24 h, 1 µM, compound concentration 1 uM, replicate 2
[7] = 24 h, 10 µM, compound concentration 10 uM, replicate 1
[8] = 24 h, 10 µM, compound concentration 10 uM, replicate 2
[9] = 48 h, 10 µM, compound concentration 10 uM, replicate 1
[10] = 48 h, 10 µM, compound concentration 10 uM, replicate 2

Compound: COc1cc(N2CCC(N(C)C)CC2)ccc1Nc1ncc(Cl)c(Nc2ccccc2P(C)(C)=O)n1
- Population Apoptotic (%) [1]: 16%
- Population Fragmented Nuclei (%) [1]: 19%
- Population Healthy Nuclei (%) [1]: 61%
- Population Hoechst High Intensity Objects (%) [1]: 14%
- Population Membrane Permeable-Phenotype (%) [1]: 1%
- Population Mitochondria Different-Phenotype (%) [1]: 9%
- Population Mitotic Cells (%) [1]: 83%
- Population Normal (%) [1]: 85%
- Population Pyknosed Nuclei (%) [1]: 18%
- Population Tubulin-Different-Phenotype (%) [1]: 7%
- Total Cell Count [1]: 684
- Population Apoptotic (%) [2]: 14%
- Population Fragmented Nuclei (%) [2]: 8%
- Population Healthy Nuclei (%) [2]: 84%
- Population Hoechst High Intensity Objects (%) [2]: 5%
- Population Mitochondria Different-Phenotype (%) [2]: 19%
- Population Mitotic Cells (%) [2]: 85%
- Population Normal (%) [2]: 94%
- Population Pyknosed Nuclei (%) [2]: 6%
- Population Tubulin-Different-Phenotype (%) [2]: 21%
- Total Cell Count [2]: 1309
- Population Fragmented Nuclei (%) [3]: 10% and 13%
- Population Healthy Nuclei (%) [3]: 23% and 51%
- Population Hoechst High Intensity Objects (%) [3]: 21% and 20%
- Population Membrane Permeable-Phenotype (%) [3]: 0% and 6%
- Population Mitotic Cells (%) [3]: 29% and 78%
- Population Normal (%) [3]: 78% and 79%
- Population Pyknosed Nuclei (%) [3]: 66% and 35%
- Population Tubulin-Different-Phenotype (%) [3]: 97% and 54%
- Total Cell Count [3]: 211 and 606
- Population Fragmented Nuclei (%) [4]: 3%
- Population Hoechst High Intensity Objects (%) [4]: 12% and 9%
- Population Membrane Permeable-Phenotype (%) [4]: 3%
- Population Mitochondria Different-Phenotype (%) [4]: 86% and 54%
- Population Mitotic Cells (%) [4]: 41% and 87%
- Population Normal (%) [4]: 87% and 90%
- Population Tubulin-Different-Phenotype (%) [4]: 100% and 85%
- Population Apoptotic (%) [5]: 14%
- Population Fragmented Nuclei (%) [5]: 17%
- Population Healthy Nuclei (%) [5]: 69%
- Population Hoechst High Intensity Objects (%) [5]: 9%
- Population Membrane Permeable-Phenotype (%) [5]: 5%
- Population Mitochondria Different-Phenotype (%) [5]: 8%
- Population Mitotic Cells (%) [5]: 85%
- Population Normal (%) [5]: 90%
- Population Pyknosed Nuclei (%) [5]: 12%
- Population Tubulin-Different-Phenotype (%) [5]: 14%
- Total Cell Count [5]: 667
- Population Apoptotic (%) [6]: 12%
- Population Fragmented Nuclei (%) [6]: 20%
- Population Healthy Nuclei (%) [6]: 77%
- Population Hoechst High Intensity Objects (%) [6]: 4%
- Population Membrane Permeable-Phenotype (%) [6]: 3%
- Population Mitochondria Different-Phenotype (%) [6]: 4%
- Population Mitotic Cells (%) [6]: 87%
- Population Normal (%) [6]: 95%
- Population Pyknosed Nuclei (%) [6]: 2%
- Population Tubulin-Different-Phenotype (%) [6]: 19%
- Total Cell Count [6]: 2108
- Population Apoptotic (%) [7]: 74% and 37%
- Population Fragmented Nuclei (%) [7]: 12% and 14%
- Population Healthy Nuclei (%) [7]: 31% and 55%
- Population Hoechst High Intensity Objects (%) [7]: 24% and 22%
- Population Membrane Permeable-Phenotype (%) [7]: 1% and 7%
- Population Mitochondria Different-Phenotype (%) [7]: 98% and 51%
- Population Mitotic Cells (%) [7]: 25% and 62%
- Population Normal (%) [7]: 75% and 77%
- Population Pyknosed Nuclei (%) [7]: 55% and 30%
- Population Tubulin-Different-Phenotype (%) [7]: 98% and 73%
- Total Cell Count [7]: 229 and 561
- Population Fragmented Nuclei (%) [8]: 7% and 5%
- Population Hoechst High Intensity Objects (%) [8]: 19% and 9%
- Population Membrane Permeable-Phenotype (%) [8]: 0% and 10%
- Population Mitochondria Different-Phenotype (%) [8]: 95% and 60%
- Population Normal (%) [8]: 80% and 90%
- Population Tubulin-Different-Phenotype (%) [8]: 95% and 93%
- Population Apoptotic (%) [9]: 77%
- Population Fragmented Nuclei (%) [9]: 18%
- Population Healthy Nuclei (%) [9]: 34%
- Population Hoechst High Intensity Objects (%) [9]: 23%
- Population Membrane Permeable-Phenotype (%) [9]: 0%
- Population Mitochondria Different-Phenotype (%) [9]: 100%
- Population Mitotic Cells (%) [9]: 22%
- Population Normal (%) [9]: 76%
- Population Pyknosed Nuclei (%) [9]: 47%
- Population Tubulin-Different-Phenotype (%) [9]: 100%
- Total Cell Count [9]: 239
- Population Apoptotic (%) [10]: 91%
- Population Fragmented Nuclei (%) [10]: 8%
- Population Healthy Nuclei (%) [10]: 17%
- Population Hoechst High Intensity Objects (%) [10]: 17%
- Population Mitochondria Different-Phenotype (%) [10]: 90%
- Population Mitotic Cells (%) [10]: 8%
- Population Normal (%) [10]: 82%
- Population Pyknosed Nuclei (%) [10]: 74%
- Population Tubulin-Different-Phenotype (%) [10]: 85%
- Total Cell Count [10]: 147
